Experimental data as given in ChEMBL document CHEMBL4373711, “Development of 3,5-Dinitrophenyl-Containing 1,2,4-Triazoles and Their Trifluoromethyl Analogues as Highly Efficient Antitubercular Agents Inhibiting Decaprenylphosphoryl-β-d-ribofuranose 2'-Oxidase” (J Med Chem, 2019).
In brackets after ≈: the same amount, converted by molar mass. Activity calls are given as the source filed them. The calls are words filed in the database; no cut-off is given here.

Tests used:
[1] = tested on: A-431; test: Cytotoxicity against human A431 cells assessed as reduction in cell viability after 48 hrs by CellTiter 96 aqueous one solution assay; type: cell-based; conditions: A-431, 48 h
[2] = tested on: Klebsiella pneumoniae; test: Antibacterial activity against Klebsiella pneumoniae at highest concentration measured after 24 to 48 hrs by alamar blue dye based broth microdilution assay; type: functional, organism-based
[3] = tested on: Mycobacterium tuberculosis; test: Antimycobacterial activity against Mycobacterium tuberculosis H37Rv CNCTC My 331/88 after 14 days; type: functional; conditions: H37Rv CNCTC My 331/88, 336 h
How it was run: (§1)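 M. tuberculosis strains (H37Rv and clinical MDR/XDR isolates) tested by microdilution in Šula's semisynthetic medium. Compounds were dissolved in DMSO and tested at 32 to 0.03 µM in twofold steps. Inoculum was a 1.0 McFarland suspension diluted 10-3. Plates were incubated at 37 °C and read at 14 and 21 days.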

[4] = tested on: HepG2; test: Cytotoxicity against human HepG2 cells assessed as reduction in cell viability after 48 hrs by CellTiter 96 aqueous one solution assay; type: cell-based; conditions: HepG2, 48 h
[5] = tested on: Mycobacterium avium; test: Antimycobacterial activity against Mycobacterium avium CNCTC My 330/88 after 21 days; type: functional; conditions: CNCTC My 330/88, 504 h
How it was run: (§2)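 M. avium was tested by microdilution in Šula's semisynthetic medium, with compounds dissolved in DMSO and serially diluted from 1000 down to 1. Inoculum was a 1.0 McFarland suspension diluted 10-5. Plates were incubated at 37 °C and read at 14 and 21 days. […] Isoniazid and rifampicin served as standards.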

[6] = tested on: Mycobacterium kansasii; test: Antimycobacterial activity against Mycobacterium kansasii CNCTC My 235/80 after 21 days; type: functional; conditions: CNCTC My 235/80, 504 h
How it was run: (§3)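 Microdilution in Šula's semisynthetic medium; compounds in DMSO at 32–0.03 µM. Inoculum from 1.0 McFarland suspension diluted 10-4. […] Isoniazid and rifampicin as reference drugs.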

[7] = tested on: Mycobacterium kansasii; test: Antimycobacterial activity against Mycobacterium kansasii CNCTC My 235/80 after 14 days; type: functional; conditions: CNCTC My 235/80, 336 h; how it was run: as §3
[8] = tested on: Mycobacterium kansasii; test: Antimycobacterial activity against Mycobacterium kansasii 6509/96 after 7 days; type: functional; conditions: 6509/96, 168 h; how it was run: as §3
[9] = tested on: Staphylococcus aureus; test: Antibacterial activity against methicillin-resistant Staphylococcus aureus subsp. aureus ATCC 43300 CCM 4750 at highest concentration measured after 24 to 48 hrs by alamar blue dye based broth microdilution assay; type: functional, organism-based
[10] = tested on: Candida tropicalis; test: Antifungal activity against Candida tropicalis ATCC 750 CCM 8264 at highest concentration measured after 24 to 48 hrs by alamar blue dye based broth microdilution assay; type: functional, organism-based
[11] = tested on: Mycobacterium kansasii; test: Antimycobacterial activity against Mycobacterium kansasii 6509/96 after 14 days; type: functional; conditions: 6509/96, 336 h; how it was run: as §3
[12] = tested on: Lichtheimia corymbifera; test: Antifungal activity against Lichtheimia corymbifera CCM 8077 at highest concentration measured after 24 to 48 hrs by alamar blue dye based broth microdilution assay; type: functional, organism-based
[13] = tested on: Aspergillus fumigatus; test: Antifungal activity against Aspergillus fumigatus ATCC 204305 at highest concentration measured after 24 to 48 hrs by alamar blue dye based broth microdilution assay; type: functional, organism-based
[14] = tested on: Trichophyton interdigitale; test: Antifungal activity against Trichophyton interdigitale ATCC 9533 CCM 8377 at highest concentration measured after 72 to 120 hrs by alamar blue dye based broth microdilution assay; type: functional
[15] = tested on: Candida albicans; test: Antifungal activity against Candida albicans ATCC 24433 CCM 8320 at highest concentration measured after 24 to 48 hrs by alamar blue dye based broth microdilution assay; type: functional, organism-based
[16] = tested on: Escherichia coli; test: Antibacterial activity against Escherichia coli ATCC 25922 CCM 3954 at highest concentration measured after 24 to 48 hrs by alamar blue dye based broth microdilution assay; type: functional, organism-based
[17] = tested on: Staphylococcus epidermidis; test: Antibacterial activity against Staphylococcus epidermidis at highest concentration measured after 24 to 48 hrs by alamar blue dye based broth microdilution assay; type: functional, organism-based
[18] = Cytotoxicity against human A431 cells assessed as cell viability at 30 uM after 48 hrs by CellTiter 96 aqueous one solution assay relative to control; type: cell-based, A-431; conditions: read-out: Activity
How it was run: (§4)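 HepG2 (DMEM, 10% FBS, 1 mM pyruvate) or A431 (DMEM, 10% FBS) seeded 10,000 cells/well, 24 h at 37 °C, 5% CO2, then 30 µM compound for 48 h. MTS reagent 60 min, absorbance 490 nm, background subtracted; 0.1% DMSO vehicle = 100%, 10% SDS = 0% viability.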

[19] = tested on: Staphylococcus aureus; test: Antibacterial activity against Staphylococcus aureus subsp. aureus ATCC 29213 CCM 4223 at highest concentration measured after 24 to 48 hrs by alamar blue dye based broth microdilution assay; type: functional, organism-based
[20] = tested on: Aspergillus flavus; test: Antifungal activity against Aspergillus flavus CCM 8363 at highest concentration measured after 24 to 48 hrs by alamar blue dye based broth microdilution assay; type: functional, organism-based
[21] = tested on: Pseudomonas aeruginosa; test: Antibacterial activity against Pseudomonas aeruginosa ATCC 27853 CCM 3955 at highest concentration measured after 24 to 48 hrs by alamar blue dye based broth microdilution assay; type: functional, organism-based
[22] = tested on: Serratia marcescens; test: Antibacterial activity against Serratia marcescens at highest concentration measured after 24 to 48 hrs by alamar blue dye based broth microdilution assay; type: functional, organism-based
[23] = tested on: Mycobacterium avium; test: Antimycobacterial activity against Mycobacterium avium CNCTC My 330/88 after 14 days; type: functional; conditions: CNCTC My 330/88, 336 h; how it was run: as §2
[24] = tested on: Candida parapsilosis; test: Antifungal activity against Candida parapsilosis ATCC 22019 CCM 8260 at highest concentration measured after 24 to 48 hrs by alamar blue dye based broth microdilution assay; type: functional, organism-based
[25] = tested on: Mycobacterium tuberculosis; test: Antimycobacterial activity against XDR Mycobacterium tuberculosis Praha 131 after 21 days; type: functional; conditions: Praha 131, 504 h; how it was run: as §1
[26] = tested on: Mycobacterium tuberculosis; test: Antimycobacterial activity against Mycobacterium tuberculosis H37Rv CNCTC My 331/88 after 21 days; type: functional; conditions: H37Rv CNCTC My 331/88, 504 h; how it was run: as §1
[27] = tested on: Mycobacterium kansasii; test: Antimycobacterial activity against Mycobacterium kansasii CNCTC My 235/80 after 7 days; type: functional; conditions: CNCTC My 235/80, 168 h; how it was run: as §3
[28] = tested on: Pichia kudriavzevii; test: Antifungal activity against Candida krusei ATCC 6258 CCM8271 at highest concentration measured after 24 to 48 hrs by alamar blue dye based broth microdilution assay; type: functional, organism-based
[29] = tested on: Mycobacterium kansasii; test: Antimycobacterial activity against Mycobacterium kansasii 6509/96 after 21 days; type: functional; conditions: 6509/96, 504 h; how it was run: as §3
[30] = Cytotoxicity against human HepG2 cells assessed as cell viability at 30 uM after 48 hrs by CellTiter 96 aqueous one solution assay relative to control; type: cell-based; conditions: read-out: Activity; how it was run: as §4
[31] = tested on: Enterococcus faecalis; test: Antibacterial activity against Enterococcus faecalis ATCC 29212 CCM 4224 at highest concentration measured after 24 to 48 hrs by alamar blue dye based broth microdilution assay; type: functional, organism-based
[32] = tested on: Mycobacterium tuberculosis; test: Antimycobacterial activity against XDR Mycobacterium tuberculosis Praha 131 after 14 days; type: functional; conditions: Praha 131, 336 h; how it was run: as §1

Compound	IC50 [1]	Activity [2]	MIC99 [3]	IC50 [4]	MIC99 [5]	MIC99 [6]	MIC99 [7]	MIC99 [8]	Activity [9]	Activity [10]	MIC99 [11]	Activity [12]	Activity [13]	Activity [14]	Activity [15]	Activity [16]	Activity [17]	viability at 48 h, 30 µM [18]	Activity [19]	Activity [20]	further results
CCCCCCCCSc1nnc(-c2cc([N+](=O)[O-])cc([N+](=O)[O-])c2)n1Cc1ccccc1	> 30 µM	inactive	0.06 µM (≈ 0.0282 µg/mL)	> 30 µM	250 µM (≈ 117 µg/mL)	0.125 µM (≈ 0.0587 µg/mL)	0.06 µM (≈ 0.0282 µg/mL)	0.06 µM (≈ 0.0282 µg/mL)	inactive	inactive	0.06 µM (≈ 0.0282 µg/mL)	inactive	inactive	inactive	inactive	inactive	inactive	131%	inactive	inactive	Activity [21]: inactive; Activity [22]: inactive; MIC99 [23]: 250 µM (≈ 117 µg/mL); Activity [24]: inactive; MIC99 [25]: 0.25 µM (≈ 0.117 µg/mL); MIC99 [26]: 0.125 µM (≈ 0.0587 µg/mL); MIC99 [27]: 0.06 µM (≈ 0.0282 µg/mL); Activity [28]: inactive; MIC99 [29]: 0.125 µM (≈ 0.0587 µg/mL); viability at 48 h, 30 µM [30]: 99%; Activity [31]: inactive; MIC99 [32]: 0.125 µM (≈ 0.0587 µg/mL)
CCn1c(SCc2ccccc2)nnc1-c1cc([N+](=O)[O-])cc([N+](=O)[O-])c1	> 30 µM	inactive	0.03 µM (≈ 0.0116 µg/mL)	> 30 µM	250 µM (≈ 96.4 µg/mL)	0.03 µM (≈ 0.0116 µg/mL)	0.03 µM (≈ 0.0116 µg/mL)	0.03 µM (≈ 0.0116 µg/mL)	inactive	inactive	0.03 µM (≈ 0.0116 µg/mL)	inactive	inactive	inactive	inactive	inactive	inactive	90%	inactive	inactive	Activity [21]: inactive; Activity [22]: inactive; MIC99 [23]: 250 µM (≈ 96.4 µg/mL); Activity [24]: inactive; MIC99 [25]: 0.03 µM (≈ 0.0116 µg/mL); MIC99 [26]: 0.03 µM (≈ 0.0116 µg/mL); MIC99 [27]: 0.03 µM (≈ 0.0116 µg/mL); Activity [28]: inactive; MIC99 [29]: 0.03 µM (≈ 0.0116 µg/mL); viability at 48 h, 30 µM [30]: 156%; Activity [31]: inactive; MIC99 [32]: 0.03 µM (≈ 0.0116 µg/mL)
Cn1c(SCc2ccccc2)nnc1-c1cc([N+](=O)[O-])cc([N+](=O)[O-])c1	> 30 µM	inactive	0.03 µM (≈ 0.0111 µg/mL)	> 30 µM	16 µM (≈ 5.94 µg/mL)	0.25 µM (≈ 0.0928 µg/mL)	0.25 µM (≈ 0.0928 µg/mL)	0.06 µM (≈ 0.0223 µg/mL)	inactive	inactive	0.125 µM (≈ 0.0464 µg/mL)	inactive	inactive	inactive	inactive	inactive	inactive	108%	inactive	inactive	Activity [21]: inactive; Activity [22]: inactive; MIC99 [23]: 16 µM (≈ 5.94 µg/mL); Activity [24]: inactive; MIC99 [25]: 0.03 µM (≈ 0.0111 µg/mL); MIC99 [26]: 0.03 µM (≈ 0.0111 µg/mL); MIC99 [27]: 0.25 µM (≈ 0.0928 µg/mL); Activity [28]: inactive; MIC99 [29]: 0.25 µM (≈ 0.0928 µg/mL); viability at 48 h, 30 µM [30]: 161%; Activity [31]: inactive; MIC99 [32]: 0.03 µM (≈ 0.0111 µg/mL)
